Results from ChEMBL document CHEMBL1770048, “Synthesis and biological evaluation of a diazepanone-based library of liposidomycins analogs as MraY inhibitors” (Eur J Med Chem, 2011).

Experiments:
[1] = Inhibition of Staphylococcus aureus MurG after 30 mins
Procedure, shortened: (§1)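 MurG reaction in 12.5 μl: 200 mM Tris-HCl pH 7.5, 10 mM MgCl₂, 16 μM UDP-[¹⁴C]GlcNAc, 16 μM lipid I analog, 30% (v/v) DMSO (final) plus MurG. Run 30 min at 37 °C, stopped by 3 min boiling, lyophilized, redissolved in 2-propanol/NH₄OH/water (6:3:1). Lipid II resolved by silica TLC in the same solvent and counted by radioactivity scanning. Residual activity versus no-inhibitor control; IC50 from 7 concentrations.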

[2] = target: T1, Phospho-N-acetylmuramoyl-pentapeptide-transferase (Staphylococcus aureus, UniProt P0C1R8); assay: Inhibition of Staphylococcus aureus MraY after 30 mins
T1 sequence (P0C1R8 whole entry): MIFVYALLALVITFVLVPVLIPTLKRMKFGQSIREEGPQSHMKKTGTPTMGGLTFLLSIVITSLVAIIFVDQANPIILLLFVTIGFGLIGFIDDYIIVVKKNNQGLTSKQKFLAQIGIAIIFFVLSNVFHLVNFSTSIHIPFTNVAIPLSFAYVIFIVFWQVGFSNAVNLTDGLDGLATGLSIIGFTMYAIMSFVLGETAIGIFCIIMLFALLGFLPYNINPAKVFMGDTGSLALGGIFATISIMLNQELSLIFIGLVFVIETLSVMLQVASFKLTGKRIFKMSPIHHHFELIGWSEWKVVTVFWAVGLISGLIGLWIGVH
Procedure, shortened: (§2)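 Started with enzyme, 30 min at 37 °C with shaking, stopped at 100 °C for 1 min. Lipid I separated from substrate by silica TLC (2-propanol/NH₄OH/water 6:3:1), spots quantified by radioactivity scanning. Residual activity relative to no-inhibitor control; IC50 from 7 inhibitor concentrations.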

Staphylococcus aureus [3] = assay: Inhibition of Staphylococcus aureus MurG assessed as residual activity of enzyme at 2 mM after 30 mins; procedure, shortened: as §1
[4] = target: T2, Phospho-N-acetylmuramoyl-pentapeptide-transferase (Staphylococcus aureus) (UniProt P0C1R8); assay: Inhibition of Staphylococcus aureus MraY assessed as residual activity of enzyme at 1 mM after 30 mins; procedure, shortened: as §2
T2 sequence (whole entry): T1 sequence (P0C1R8 whole entry)

Staphylococcus aureus [5] = assay: Inhibition of Staphylococcus aureus MurG assessed as residual activity of enzyme at 1 mM after 30 mins; procedure, shortened: as §1
[6] = target: T2, Phospho-N-acetylmuramoyl-pentapeptide-transferase (Staphylococcus aureus); assay: Inhibition of Staphylococcus aureus MraY assessed as residual activity of enzyme at 2 mM after 30 mins; conditions: 1 mM, in the assay text read “at 1 mM” for “at 2 mM”; procedure, shortened: as §2

Compound | IC50 [1] [µM] | IC50 [2] [µM] | Activity (Staphylococcus aureus [3]) [%] | other results
CCCCCCCCCCCCCCCC(=O)O[C@H]1CN(CCCCCn2ccc(=O)[nH]c2=O)[C@@H](CO[C@@H]2O[C@H](CN)[C@H]3OC(CC)(CC)O[C@@H]23)C(=O)N[C@@H]1CO[C@@H]1O[C@H](CN)[C@H]2OC(CC)(CC)O[C@@H]12 | 100 | 310 |  | 
CCCCCCCCCCCCCCCC(=O)O[C@H]1CN(CCCCCn2ccc(=O)[nH]c2=O)[C@@H](COCc2ccccc2)C(=O)N[C@@H]1CO[Si](c1ccccc1)(c1ccccc1)C(C)(C)C |  | 1400 | 100 | 
CCCCCCCCCCCCCCCC(=O)O[C@H]1CN(CCCCCn2ccc(=O)[nH]c2=O)[C@@H](CO[C@@H]2O[C@H](CN=[N+]=[N-])[C@H]3OC(CC)(CC)O[C@@H]23)C(=O)N[C@@H]1CO[Si](c1ccccc1)(c1ccccc1)C(C)(C)C |  | 190 | 100 | 
CCCCCCCCCCCCCCCC(=O)O[C@H]1CN(CCCCCn2ccc(=O)[nH]c2=O)[C@@H](CO[C@@H]2O[C@H](CN=[N+]=[N-])[C@H]3OC(CC)(CC)O[C@@H]23)C(=O)N[C@@H]1CO[C@@H]1O[C@H](CN=[N+]=[N-])[C@H]2OC(CC)(CC)O[C@@H]12 |  | 420 | 87 | 
CCCCCCCCCCCCCCCC(=O)O[C@H]1CN(CCCCCn2ccc(=O)[nH]c2=O)[C@@H](CO[C@@H]2O[C@H](CN)[C@@H](O)[C@H]2O)C(=O)N[C@@H]1CO | 530 | 220 |  | 
CCCCCCCCCCCCCCCC(=O)O[C@H]1CN(C)[C@@H](CO[C@@H]2O[C@H](CN)[C@H]3OC(CC)(CC)O[C@@H]23)C(=O)N[C@@H]1CO[Si](c1ccccc1)(c1ccccc1)C(C)(C)C |  | 1000 |  | 
CCCCCCCCCCCCCCCC(=O)O[C@H]1CN(C)[C@@H](CO[C@@H]2O[C@H](CN)[C@@H](O)[C@H]2O)C(=O)N[C@@H]1CO |  |  | 100 | Activity [4]: 75%
CCCCCCCCCCCCCCCC(=O)O[C@H]1CN(CCCCCn2ccc(=O)[nH]c2=O)[C@@H](CO[C@@H]2O[C@H](CN)[C@H]3OC(CC)(CC)O[C@@H]23)C(=O)N[C@@H]1CO[Si](c1ccccc1)(c1ccccc1)C(C)(C)C | 110 | 620 |  | 
CCCCCCCCCCCCCCCC(=O)O[C@H]1CN(CCCCCn2ccc(=O)[nH]c2=O)[C@@H](CO)C(=O)N[C@@H]1CO[Si](c1ccccc1)(c1ccccc1)C(C)(C)C |  | 380 | 66 | 
CCCCCCCCCCCCCCCC(=O)O[C@H]1CN(CCCCCn2ccc(=O)[nH]c2=O)[C@@H](CO[C@@H]2O[C@H](CN)[C@@H](O)[C@H]2O)C(=O)N[C@@H]1CO[C@@H]1O[C@H](CN)[C@@H](O)[C@H]1O | 130 | 2800 |  | 
CCCCCCCCCCCCCCCC(=O)O[C@H]1CN(CCCCCn2ccc(=O)[nH]c2=O)[C@@H](CO)C(=O)N[C@@H]1CO |  | 270 | 100 | 
CCCCCCCCCCCCCCCC(=O)O[C@H]1CN(C)[C@@H](CO)C(=O)N[C@@H]1CO |  | 1740 |  | 
CC(C)(C)[Si](OC[C@H]1NC(=O)[C@H](COCc2ccccc2)N(CCCCCn2ccc(=O)[nH]c2=O)C[C@@H]1O)(c1ccccc1)c1ccccc1 |  | 1600 |  | Activity (Staphylococcus aureus [5]): 100%
CCCCCCCCCCCCCCCC(=O)O[C@H]1CN(CCCCCn2ccc(=O)[nH]c2=O)[C@@H](CO[C@@H]2O[C@H](CN)[C@@H](O)[C@H]2O)C(=O)N[C@@H]1CO[Si](c1ccccc1)(c1ccccc1)C(C)(C)C | 185 | 120 |  | 
CCCCCCCCCCCCCCCC(=O)O[C@H]1CN(C)[C@@H](CO[C@@H]2O[C@H](CN)[C@@H](O)[C@H]2O)C(=O)N[C@@H]1CO[Si](c1ccccc1)(c1ccccc1)C(C)(C)C | 150 |  |  | Activity [6]: 66%
